Assay [1] deals with Myosin light chain kinase 2, skeletal/cardiac muscle (Homo sapiens, UniProt Q9H1R3). Nature of the assay: Inhibition of full length recombinant human N-terminal GST-tagged MLCK expressed in baculovirus expression system by lantha screen kinase binding assay. The essentials:
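Binding-displacement format: the compound competes with an Alexa Fluor-conjugated tracer for binding to the kinase ATP site, rather than a peptide phosphorylation read-out.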

The target of assay [2] is Casein kinase I isoform gamma-3 (Homo sapiens) (UniProt Q9Y6M4). Briefly: Inhibition of full length recombinant human GST-tagged CSNK1G3 expressed in baculovirus expression system at 1 uM by lantha screen kinase binding assay relative to control.
Assay [3] can be described thus: Growth inhibition of human U87MG cells after 4 days by MTT assay. Type of assay: functional, cell-based, U-87MG ATCC. The conditions noted are these: U-87 MG, 96 h. For orientation: Tetrazolium assays rely on reduction of a dye to a coloured formazan, in cell work by metabolically active cells.
Assay [4] concerns the target Serine/threonine-protein kinase 17A (Homo sapiens, UniProt Q9UEE5). Nature of the assay: Inhibition of STK17A (unknown origin).
Assay [5] deals with Serine/threonine-protein kinase pim-1 (Homo sapiens, UniProt P11309). Briefly: Inhibition of PIM1 (unknown origin). In a few lines:
(§1)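 Calculated from means of duplicates differing by less than 7%.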

Assay [6] has as its target T1, Serine/threonine-protein kinase haspin (Homo sapiens) (UniProt Q8TF76).
T1 sequence (whole entry): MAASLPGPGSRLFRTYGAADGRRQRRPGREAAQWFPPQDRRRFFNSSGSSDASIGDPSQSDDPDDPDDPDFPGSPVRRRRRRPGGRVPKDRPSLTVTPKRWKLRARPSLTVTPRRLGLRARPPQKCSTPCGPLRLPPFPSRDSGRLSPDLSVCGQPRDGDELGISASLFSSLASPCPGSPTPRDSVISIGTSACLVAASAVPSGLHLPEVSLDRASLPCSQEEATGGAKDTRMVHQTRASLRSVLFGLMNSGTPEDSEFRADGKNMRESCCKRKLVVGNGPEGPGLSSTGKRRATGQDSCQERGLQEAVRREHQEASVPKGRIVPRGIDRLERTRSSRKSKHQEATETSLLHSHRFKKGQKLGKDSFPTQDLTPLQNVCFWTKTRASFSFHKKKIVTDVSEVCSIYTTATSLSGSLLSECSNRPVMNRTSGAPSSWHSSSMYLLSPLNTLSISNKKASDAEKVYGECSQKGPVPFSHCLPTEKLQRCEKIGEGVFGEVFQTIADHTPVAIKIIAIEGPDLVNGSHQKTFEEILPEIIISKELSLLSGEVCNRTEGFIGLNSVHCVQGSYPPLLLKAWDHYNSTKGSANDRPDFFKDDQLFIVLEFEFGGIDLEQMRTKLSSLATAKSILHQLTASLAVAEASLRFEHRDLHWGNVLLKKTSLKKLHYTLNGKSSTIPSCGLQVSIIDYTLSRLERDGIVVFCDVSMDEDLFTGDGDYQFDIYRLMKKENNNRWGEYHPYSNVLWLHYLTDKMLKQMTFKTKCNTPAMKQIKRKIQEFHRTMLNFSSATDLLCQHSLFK
Nature of the assay: Inhibition of Haspin (unknown origin) at 1 uM relative to control. The essentials:
(§2)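 Single-point screen at 1 μM compound. Percent inhibition is the mean of two separate measurements, each run in duplicate.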

Assay [7] addresses Serine/threonine-protein kinase haspin (Homo sapiens, UniProt Q8TF76). Nature of the assay: Inhibition of Haspin (unknown origin). In a few lines: as §1
Assay [8] addresses Phosphatidylinositol 4-phosphate 3-kinase C2 domain-containing subunit beta (Homo sapiens) (UniProt O00750). Nature of the assay: Inhibition of PI3K-C2beta (unknown origin) at 1 uM relative to control. The essentials: as §2
In assay [9] the target is T2, Phosphatidylinositol 4,5-bisphosphate 3-kinase catalytic subunit gamma isoform (Homo sapiens, UniProt P48736). Nature of the assay: Inhibition of PI3K p110gamma (unknown origin) at 1 uM relative to control. The essentials: as §2
Target sequence in this assay (P48736 whole entry, looked up, canonical isoform): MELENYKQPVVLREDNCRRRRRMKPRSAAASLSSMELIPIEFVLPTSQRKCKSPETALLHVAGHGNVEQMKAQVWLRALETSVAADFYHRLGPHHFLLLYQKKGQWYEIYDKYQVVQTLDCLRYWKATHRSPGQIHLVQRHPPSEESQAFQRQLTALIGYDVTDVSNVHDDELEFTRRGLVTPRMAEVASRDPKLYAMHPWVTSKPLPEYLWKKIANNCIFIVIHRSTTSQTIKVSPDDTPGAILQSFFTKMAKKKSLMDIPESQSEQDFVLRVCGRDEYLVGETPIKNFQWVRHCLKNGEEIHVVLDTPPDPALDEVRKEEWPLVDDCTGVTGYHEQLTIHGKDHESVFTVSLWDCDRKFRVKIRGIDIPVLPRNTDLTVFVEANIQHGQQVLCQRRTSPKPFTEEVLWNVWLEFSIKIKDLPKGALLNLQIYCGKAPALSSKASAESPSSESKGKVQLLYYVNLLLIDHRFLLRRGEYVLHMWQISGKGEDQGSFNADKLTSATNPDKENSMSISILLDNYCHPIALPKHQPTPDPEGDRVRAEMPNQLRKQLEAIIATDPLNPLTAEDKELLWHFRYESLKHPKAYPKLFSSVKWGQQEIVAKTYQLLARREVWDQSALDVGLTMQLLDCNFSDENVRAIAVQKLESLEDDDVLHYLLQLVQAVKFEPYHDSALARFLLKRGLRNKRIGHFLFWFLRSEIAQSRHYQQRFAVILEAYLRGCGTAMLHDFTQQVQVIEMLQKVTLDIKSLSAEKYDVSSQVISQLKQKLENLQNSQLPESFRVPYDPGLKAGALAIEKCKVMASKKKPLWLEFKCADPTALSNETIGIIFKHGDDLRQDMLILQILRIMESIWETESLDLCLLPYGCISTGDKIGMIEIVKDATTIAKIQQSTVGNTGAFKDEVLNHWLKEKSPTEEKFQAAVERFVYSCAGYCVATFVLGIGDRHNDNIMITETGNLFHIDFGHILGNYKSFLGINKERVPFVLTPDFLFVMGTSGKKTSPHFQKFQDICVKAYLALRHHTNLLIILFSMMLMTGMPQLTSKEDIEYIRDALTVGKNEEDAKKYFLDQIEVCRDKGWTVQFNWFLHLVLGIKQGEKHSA
Assay [10] concerns the target T2, Phosphatidylinositol 4,5-bisphosphate 3-kinase catalytic subunit gamma isoform. Briefly: Inhibition of PI3K p110gamma (unknown origin).
Target sequence in this assay (P48736 whole entry, canonical isoform): as the sequence (P48736 whole entry, looked up, canonical isoform) above
The target of assay [11] is T3, Dual specificity protein kinase CLK4 (Homo sapiens, UniProt Q9HAZ1). Briefly: Inhibition of full length recombinant human GST-tagged CLK4 expressed in baculovirus expression system by lantha screen kinase binding assay. The essentials:
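LanthaScreen binding format: test compound competes with an Alexa Fluor-conjugated tracer for the ATP site. IC50 derived from this displacement, not from peptide phosphorylation.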
Target sequence in this assay (Q9HAZ1 whole entry): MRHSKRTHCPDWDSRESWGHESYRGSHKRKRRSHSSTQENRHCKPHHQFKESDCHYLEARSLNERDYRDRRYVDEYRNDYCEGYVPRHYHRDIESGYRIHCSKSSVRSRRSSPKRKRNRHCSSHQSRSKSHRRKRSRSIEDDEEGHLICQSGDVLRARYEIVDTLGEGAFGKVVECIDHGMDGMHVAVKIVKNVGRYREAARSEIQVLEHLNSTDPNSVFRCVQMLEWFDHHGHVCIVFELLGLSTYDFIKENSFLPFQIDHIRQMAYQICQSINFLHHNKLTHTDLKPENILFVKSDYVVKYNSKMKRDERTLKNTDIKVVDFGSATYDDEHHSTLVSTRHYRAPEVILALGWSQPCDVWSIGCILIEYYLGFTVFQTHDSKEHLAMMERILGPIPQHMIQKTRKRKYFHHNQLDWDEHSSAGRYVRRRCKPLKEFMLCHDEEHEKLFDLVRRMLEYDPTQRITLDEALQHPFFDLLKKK

Assay [12] deals with Mitogen-activated protein kinase 14 (Homo sapiens) (UniProt Q16539). Briefly: Inhibition of full length recombinant human GST-tagged MAPK14 expressed in Escherichia coli at 1 uM by lantha screen kinase binding assay relative to control.
Assay [13] has as its target T4, Phosphatidylinositol 4,5-bisphosphate 3-kinase catalytic subunit delta isoform (Homo sapiens) (UniProt O00329).
T4 sequence (whole entry): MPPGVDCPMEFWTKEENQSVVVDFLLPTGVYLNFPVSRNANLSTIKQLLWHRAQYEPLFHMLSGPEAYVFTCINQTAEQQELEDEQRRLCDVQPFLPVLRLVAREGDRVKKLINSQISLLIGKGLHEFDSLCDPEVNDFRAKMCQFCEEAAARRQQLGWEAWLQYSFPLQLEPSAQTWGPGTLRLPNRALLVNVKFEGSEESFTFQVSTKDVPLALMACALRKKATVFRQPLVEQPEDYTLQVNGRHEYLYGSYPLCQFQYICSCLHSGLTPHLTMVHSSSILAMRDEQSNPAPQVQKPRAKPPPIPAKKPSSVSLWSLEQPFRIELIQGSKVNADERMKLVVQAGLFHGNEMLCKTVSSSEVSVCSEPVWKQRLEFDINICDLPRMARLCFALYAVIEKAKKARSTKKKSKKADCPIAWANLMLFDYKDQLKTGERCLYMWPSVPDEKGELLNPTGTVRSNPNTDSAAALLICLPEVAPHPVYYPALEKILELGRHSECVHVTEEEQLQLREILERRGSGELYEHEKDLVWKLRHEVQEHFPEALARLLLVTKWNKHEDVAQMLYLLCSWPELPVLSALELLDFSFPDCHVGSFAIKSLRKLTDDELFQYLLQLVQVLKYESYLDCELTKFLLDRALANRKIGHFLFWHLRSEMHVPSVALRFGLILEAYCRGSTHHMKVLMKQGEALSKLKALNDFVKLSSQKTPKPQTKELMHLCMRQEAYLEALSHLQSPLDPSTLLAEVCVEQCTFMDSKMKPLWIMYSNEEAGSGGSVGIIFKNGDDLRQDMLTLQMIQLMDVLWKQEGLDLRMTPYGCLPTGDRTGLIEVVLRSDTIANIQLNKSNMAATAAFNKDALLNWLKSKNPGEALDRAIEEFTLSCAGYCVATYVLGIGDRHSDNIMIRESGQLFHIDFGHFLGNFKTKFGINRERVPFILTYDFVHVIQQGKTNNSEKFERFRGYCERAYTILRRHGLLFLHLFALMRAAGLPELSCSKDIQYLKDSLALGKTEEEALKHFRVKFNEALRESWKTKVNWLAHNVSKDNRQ
Conditions: 1 uM.

Assay [14] addresses T3, Dual specificity protein kinase CLK4. The conditions noted are these: 1 uM.
Target sequence in this assay (Q9HAZ1 whole entry, looked up): as the sequence (Q9HAZ1 whole entry) above
The target in assay [15] is Casein kinase I isoform gamma-3 (Homo sapiens) (UniProt Q9Y6M4). Nature of the assay: Inhibition of full length recombinant human GST-tagged CSNK1G3 expressed in baculovirus expression system at 5 uM by lantha screen kinase binding assay relative to control.
Assay [16] addresses T4, Phosphatidylinositol 4,5-bisphosphate 3-kinase catalytic subunit delta isoform (Homo sapiens). Briefly: Inhibition of PI3K p110delta (unknown origin) at 5 uM relative to control.

pIC50: −log10 of the molar value. Active and inactive are the calls of the source. The calls are words filed in the database; no cut-off is given here.

A word on the pIC50: it is −log10 of the IC50, conventionally taken in molar units. For orientation: inhibition means the percentage by which the read-out fell short of the control.

Chain of Casein kinase I isoform gamma-3 (Homo sapiens) (Q9Y6M4 whole entry, looked up, canonical isoform): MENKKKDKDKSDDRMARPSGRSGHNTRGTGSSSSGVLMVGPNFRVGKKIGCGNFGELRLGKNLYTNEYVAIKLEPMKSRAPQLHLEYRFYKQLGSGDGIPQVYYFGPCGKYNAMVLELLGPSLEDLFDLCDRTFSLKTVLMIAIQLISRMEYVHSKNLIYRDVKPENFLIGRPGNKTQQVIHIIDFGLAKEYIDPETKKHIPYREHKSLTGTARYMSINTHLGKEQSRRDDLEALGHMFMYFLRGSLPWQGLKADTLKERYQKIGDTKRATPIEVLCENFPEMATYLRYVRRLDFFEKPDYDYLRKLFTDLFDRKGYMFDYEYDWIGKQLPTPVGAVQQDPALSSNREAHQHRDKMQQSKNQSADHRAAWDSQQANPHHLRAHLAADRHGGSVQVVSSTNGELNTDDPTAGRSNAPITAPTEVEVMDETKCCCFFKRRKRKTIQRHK
Chain of Phosphatidylinositol 4-phosphate 3-kinase C2 domain-containing subunit beta (Homo sapiens) (O00750 whole entry, the tested form may be a part, canonical isoform): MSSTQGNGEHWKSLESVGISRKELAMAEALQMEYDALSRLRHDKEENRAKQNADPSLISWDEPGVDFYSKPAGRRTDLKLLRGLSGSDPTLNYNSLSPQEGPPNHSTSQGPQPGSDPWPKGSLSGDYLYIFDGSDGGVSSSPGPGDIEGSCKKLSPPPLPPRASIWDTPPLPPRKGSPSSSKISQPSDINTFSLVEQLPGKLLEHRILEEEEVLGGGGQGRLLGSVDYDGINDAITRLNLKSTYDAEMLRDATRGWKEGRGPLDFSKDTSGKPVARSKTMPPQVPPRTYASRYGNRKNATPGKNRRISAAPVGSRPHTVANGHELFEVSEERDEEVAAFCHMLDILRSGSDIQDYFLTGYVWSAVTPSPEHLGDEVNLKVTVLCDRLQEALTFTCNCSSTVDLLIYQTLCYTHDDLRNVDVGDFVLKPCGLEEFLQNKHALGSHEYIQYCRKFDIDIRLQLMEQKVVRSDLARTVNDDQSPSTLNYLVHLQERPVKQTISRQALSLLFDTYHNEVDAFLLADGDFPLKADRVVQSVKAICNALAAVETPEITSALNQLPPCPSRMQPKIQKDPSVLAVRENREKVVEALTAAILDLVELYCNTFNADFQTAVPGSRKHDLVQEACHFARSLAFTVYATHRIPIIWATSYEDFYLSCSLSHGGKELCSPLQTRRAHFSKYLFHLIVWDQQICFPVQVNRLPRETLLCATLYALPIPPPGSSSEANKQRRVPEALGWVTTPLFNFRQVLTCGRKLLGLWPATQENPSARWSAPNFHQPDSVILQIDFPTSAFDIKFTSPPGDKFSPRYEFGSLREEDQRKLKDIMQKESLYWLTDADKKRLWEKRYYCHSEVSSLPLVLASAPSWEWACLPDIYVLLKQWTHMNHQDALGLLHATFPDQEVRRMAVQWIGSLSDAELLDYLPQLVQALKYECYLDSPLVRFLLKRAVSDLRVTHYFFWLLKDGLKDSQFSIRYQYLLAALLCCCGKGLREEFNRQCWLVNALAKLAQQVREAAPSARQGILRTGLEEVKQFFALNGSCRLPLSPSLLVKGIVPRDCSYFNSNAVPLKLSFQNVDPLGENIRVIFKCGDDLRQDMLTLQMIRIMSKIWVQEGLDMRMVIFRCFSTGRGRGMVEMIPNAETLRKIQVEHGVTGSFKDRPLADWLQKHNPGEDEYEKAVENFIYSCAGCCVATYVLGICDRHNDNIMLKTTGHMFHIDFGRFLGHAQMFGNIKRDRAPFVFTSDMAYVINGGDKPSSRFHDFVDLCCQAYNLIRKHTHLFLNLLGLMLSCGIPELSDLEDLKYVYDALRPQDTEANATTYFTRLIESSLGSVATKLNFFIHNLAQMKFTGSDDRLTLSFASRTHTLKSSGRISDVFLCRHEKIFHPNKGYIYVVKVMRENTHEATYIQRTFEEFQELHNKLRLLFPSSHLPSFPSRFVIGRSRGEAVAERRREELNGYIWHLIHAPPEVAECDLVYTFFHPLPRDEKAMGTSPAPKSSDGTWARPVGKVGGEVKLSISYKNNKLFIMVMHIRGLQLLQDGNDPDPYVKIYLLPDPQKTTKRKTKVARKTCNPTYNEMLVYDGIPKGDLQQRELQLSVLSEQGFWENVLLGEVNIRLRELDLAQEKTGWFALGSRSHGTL
Chain of Serine/threonine-protein kinase pim-1 (P11309 whole entry): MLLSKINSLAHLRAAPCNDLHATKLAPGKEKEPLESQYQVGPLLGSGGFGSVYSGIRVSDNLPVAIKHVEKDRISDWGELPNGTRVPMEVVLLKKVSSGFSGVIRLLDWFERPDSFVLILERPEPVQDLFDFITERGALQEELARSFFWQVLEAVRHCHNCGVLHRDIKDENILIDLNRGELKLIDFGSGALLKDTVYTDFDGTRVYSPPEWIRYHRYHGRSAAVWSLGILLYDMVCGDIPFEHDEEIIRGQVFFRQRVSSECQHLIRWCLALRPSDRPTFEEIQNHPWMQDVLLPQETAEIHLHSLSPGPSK
Chain of Mitogen-activated protein kinase 14 (Homo sapiens) (Q16539 whole entry, canonical isoform): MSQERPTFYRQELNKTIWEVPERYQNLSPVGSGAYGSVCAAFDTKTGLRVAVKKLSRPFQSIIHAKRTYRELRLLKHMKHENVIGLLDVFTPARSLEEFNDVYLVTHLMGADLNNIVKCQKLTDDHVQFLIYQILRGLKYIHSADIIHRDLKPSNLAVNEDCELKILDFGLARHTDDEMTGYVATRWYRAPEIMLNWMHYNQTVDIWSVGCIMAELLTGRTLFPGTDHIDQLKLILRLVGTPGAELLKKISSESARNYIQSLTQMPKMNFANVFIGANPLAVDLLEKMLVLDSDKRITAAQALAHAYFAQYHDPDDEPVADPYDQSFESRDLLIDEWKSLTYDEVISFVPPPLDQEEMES
Chain of Serine/threonine-protein kinase 17A (Q9UEE5 whole entry): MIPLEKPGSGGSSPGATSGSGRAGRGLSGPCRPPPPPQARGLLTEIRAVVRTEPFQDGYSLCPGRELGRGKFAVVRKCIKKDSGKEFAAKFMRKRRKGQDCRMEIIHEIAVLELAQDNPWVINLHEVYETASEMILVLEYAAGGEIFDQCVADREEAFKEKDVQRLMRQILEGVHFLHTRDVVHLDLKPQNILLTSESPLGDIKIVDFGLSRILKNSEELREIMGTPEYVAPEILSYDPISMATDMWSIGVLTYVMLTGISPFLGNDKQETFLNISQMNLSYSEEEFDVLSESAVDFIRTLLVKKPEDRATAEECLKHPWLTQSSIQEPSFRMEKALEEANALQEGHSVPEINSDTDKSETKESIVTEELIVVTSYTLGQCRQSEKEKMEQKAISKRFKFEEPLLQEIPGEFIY

For the compound `O=C1NC(=S)S/C1=C\c1ccc2ncccc2c1`, the pIC50 in assay [1] was 6.80; in assay [3] it was 6.70; in assay [4], 7.89; in [5], 6.99; in assay [7], 6.59; in assay [10], 8.64. The pIC50 in assay [11] is 7.75. The inhibition in assay [2] was found to be 17%; in [6], 93%; in [8], 62%; in assay [9] it was 97%; in assay [12] it was 6%; in assay [13], 97%. In addition, the inhibition in [14] was determined as 97%.

For `O=C1NC(=S)S/C1=C\c1ccc2ncsc2c1`, the inhibition result in assay [15] was “inactive”. The pIC50 was 6.25 in [3], 6.59 in assay [7], 8.64 in [10] and 7.50 in [11]. For the same compound, the inhibition worked out at 93% in [6], 56% in assay [8], 97% in [9] and 90% in assay [13].

For `O=C1OCC/C1=C\c1ccc2ncsc2c1`, the inhibition in assay [16] was found to be 77%.

As to `CC1C/C(=C\c2ccc3c(c2)CCO3)C(=O)O1` (stereo not given), in assay [16], the inhibition was found to be 73%.
